# From PubChem
# MC4R ag barr: activates human MC4R beta-arrestin recruitment; 360,000 compounds, 0.98% hits; activation, % at 8.9 µM; U2OS MC4R beta-arrestin complementation, luminescence; percent of melanotan II response, DMSO zero;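 active = activation above a per-plate cutoff, the mean activation of sample wells on that plate plus 3 SD, cut at about 8% in these data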
# TLR9-MyD88 block: inhibitors of human TLR9-MyD88 binding; inhibition, % at 4.98 µM; CHO BLA complementation TLR9-MyD88, CCF4 FRET ratio; Q9NR96+Q99836; 340,000 compounds, 0.21% hits;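 active = inhibition above the mean over all tested compounds plus 3 SD, cut at about 21% in these data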
# NOD2 RIPK2 PPI: inhibitors of human NOD2-RIPK2 interaction; 360,000 compounds, 0.38% hits; CHO BLA complementation NOD2-RIPK2, CCF4 ratio; AID 624267; inhibition, % at 4.98 µM; O43353; in the data active = inhibition above about 21%
# MC4R antag cAMP: blocks human MC4R cAMP signaling | P32245 | MC4R-expressing cells, MTII-stimulated cAMP, LANCE TR-FRET | inhibition, % at 6.5 µM | 360,000 compounds, 0.48% hits;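 active = inhibition above its plate's cutoff, the mean of tested wells on that plate plus 3 SD, cut at about 29% in these data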
#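 Assay system: U2OS cells stably expressing human melanocortin 4 receptor (MC4R) / Dosing: 6.5 µM / Timing: compound 30 min, challenge 1 h, detection 1 h / Measured by: Eu-cAMP/anti-cAMP TR-FRET, emission 671 nm / Replicates: singlicate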
# NTR1 agonist: NTR1 (human) agonism; P30989; NTR1-U2OS beta-arrestin-GFP spot imaging, agonist mode; activation, % at 20 µM; 330,000 compounds, 0.17% hits; AID 493036;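 active = activation at or above 40% of the spot to cytoplasm intensity ratio, with at least 20 cells analyzed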
# Target sequence (P30989 whole entry, looked up): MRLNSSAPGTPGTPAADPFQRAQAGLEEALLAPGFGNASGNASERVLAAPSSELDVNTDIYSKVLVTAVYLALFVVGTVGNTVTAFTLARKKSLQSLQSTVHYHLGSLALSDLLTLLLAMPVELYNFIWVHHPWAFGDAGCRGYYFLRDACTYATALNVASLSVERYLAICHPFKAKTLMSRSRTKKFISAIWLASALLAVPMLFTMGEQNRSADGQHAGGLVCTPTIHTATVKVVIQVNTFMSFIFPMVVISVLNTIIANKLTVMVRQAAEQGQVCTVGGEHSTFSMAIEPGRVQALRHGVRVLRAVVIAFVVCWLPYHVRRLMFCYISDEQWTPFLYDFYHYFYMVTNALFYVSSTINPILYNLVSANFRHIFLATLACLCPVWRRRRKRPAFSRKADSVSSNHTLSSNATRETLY
# TLR4-MyD88 BLA: TLR4-MyD88 interaction inhibition in cells | AID 861 | HeLa CL3-4 TLR4/MyD88 BLA complementation, FRET ratio | 200,000 compounds, 0.18% hits | inhibition, % at 8.4 µM | O00206+Q99836; in the data active = inhibition above about 25%
# U2OS cAMP counter: U2OS forskolin cAMP inhibition counter-screen; inhibition, % at 6.5 µM; 1,600 compounds, 26% hits; parental U2OS, LANCE TR-FRET; shares compounds with MC4R antag cAMP;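 active = mean inhibition over triplicates above the low-control well mean plus 3 SD, set per campaign, cut at about 13% in these data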;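 also: signal is single emission at 671 nm which falls as cellular cAMP rises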
# MC4R antag conf: human MC4R cAMP antagonism confirmation; shares compounds with MC4R antag cAMP; MC4R-expressing cells, MTII-stimulated cAMP, TR-FRET; inhibition, % at 6.5 µM; 1,600 compounds, 27% hits; in the data active = inhibition above about 29%
# Numbers stand for hits; n = inactive; x = not tested or not shown. Rows were chosen to be rich in hits. Some 1.9% of all compounds tested hit in one or more screens of this group.
SMILES,MC4R ag barr,TLR9-MyD88 block,NOD2 RIPK2 PPI,MC4R antag cAMP,NTR1 agonist,TLR4-MyD88 BLA,U2OS cAMP counter,MC4R antag conf
CCOC(=O)/C(=N\Nc1ccccc1Cl)N1CCN(c2ccccc2OC)CC1,n,n,n,29.3,n,n,n,n
CC(=O)Nc1cccc(-c2cc(NC(C)=O)c3ncc(-c4ccc(C(C)=O)cc4)n3c2)c1,9.0,x,n,33,x,x,n,n
Cc1csc(C(C)N(C)C(=O)CCc2nnc(CCc3ccccc3)o2)n1 (stereo not drawn),n,n,n,29,n,n,n,n
CN1OC[C@@H]2CN(Cc3ccccc3)[C@H](c3cccc(Oc4ccccc4)c3)C[C@@H]21,n,n,n,n,x,x,x,x
O=C(Cc1cccc2ccccc12)N1CCN(c2ncccn2)CC1,n,n,n,29.5,n,n,n,n
CC1=CC(=O)C(C(C)C)=C/C1=N/OC(=O)c1cccc([N+](=O)[O-])c1,n,n,n,n,n,n,x,x
CCCCOc1cccc(OCC(=O)Nc2nc3ccccc3[nH]2)c1,n,n,n,33,n,n,n,n
COc1ccc(C(CC(=O)c2ccc(C)cc2)C(C#N)C#N)cc1OC (stereo not drawn),n,n,n,30,n,n,n,n
COCCNC(=O)c1cccc2c(-c3cccc(C(N)=O)c3)coc12,n,x,n,n,x,x,x,x
CCOCc1nc(N)nc(N)c1-c1cccc(Cl)c1,n,n,n,31,x,x,n,n
CC(C)CCn1nc(C(=O)Nc2nc3c(s2)CCCC3)c2ccccc2c1=O,n,n,n,33.0,n,n,n,n
O=C1C=CC(=O)N1c1ccc(O)cc1,n,n,n,n,n,x,x,x
COc1ccc(CNC(=O)[C@H](Cc2c[nH]c3ccccc23)NC(=O)[C@@H]2Cc3ccccc3CN2)cc1,n,n,n,31,n,x,n,n
COc1ccc(CCNCC(O)COc2ccc(Cl)cc2)cc1OC (stereo not drawn),n,n,n,n,n,x,x,x
Oc1sc(C=Nc2ccc(F)cc2)c2ccccc12,n,n,n,n,n,n,x,x
Cc1ccc(C(=O)Nc2cc(Cl)ccc2OC(=O)c2ccc(C)cc2)cc1,x,x,x,x,n,n,x,x
CC(=O)Nc1sc(N/N=C/c2ccccc2)nc1-c1ccc(C)cc1,n,n,n,n,n,x,x,x
O=C(NC1CCSc2ccccc21)c1ccc(F)cc1 (stereo not drawn),n,n,n,n,n,x,x,x
CN(c1ccc(OCC(=O)OCC(=O)Nc2ccc(Br)cc2)cc1)S(=O)(=O)c1cccs1,n,n,n,29,n,n,n,31
O=C(c1cc(-c2cccs2)nn1-c1ccccc1)N1CCN(S(=O)(=O)c2ccccc2)CC1,n,n,n,29,n,x,n,n
CCCOc1ccc(/C(O)=C2\C(=O)C(=O)N(c3ccccn3)C2c2ccccc2F)cc1C (stereo not drawn),n,n,n,42.4,n,x,33.5,n
O=C(Nc1ccc(N=Nc2ccccc2)cc1)c1ccc(Cl)cc1Cl,n,n,n,n,n,n,x,x
COc1cc2nc(SCc3ccc(F)cc3)n(Cc3cccs3)c(=N)c2cc1OC,n,n,n,n,n,n,x,x
Cc1ccc2nc(-c3ccc(NC(=S)NC(=O)CC(C)C)cc3)sc2c1,n,n,n,n,n,n,x,x
CC(C)C[C@H](NC(=O)c1nc[nH]c1C(=O)N1CCN(C(=O)OC(C)(C)C)CC1)C(=O)OCc1ccccc1,n,n,n,34.1,n,n,15.8,n
SMILES,MC4R ag barr,TLR9-MyD88 block,NOD2 RIPK2 PPI,MC4R antag cAMP,NTR1 agonist,TLR4-MyD88 BLA,U2OS cAMP counter,MC4R antag conf
CCCC1=[N+](CC(=O)c2ccccc2)CCn2cccc21,n,n,n,29,n,n,n,n
O=C1C(=O)N(c2ccccn2)C(c2cccc(F)c2)/C1=C(/O)c1ccccc1 (stereo not drawn),n,n,n,29.4,n,x,n,n
CCN(CC)P(=O)(Nc1cccc(C(F)(F)F)c1)c1ccc(N(C)C)cc1NC(=O)c1ccco1 (stereo not drawn),n,n,n,34.5,n,n,n,n
COc1ccc(S(=O)(=O)N2C[C@@H](O)COC[C@@H]3O[C@H](CC(=O)NCCCN4CCOCC4)CC[C@H]32)cc1,x,x,n,x,x,x,x,x
CCCc1cc(=O)oc2c3c(c4c(c12)OC(C)(C)C=C4)OC(C)C(C)C3O (stereo not drawn),n,n,n,29.6,n,x,n,n
O=C(c1ccccc1Cl)N(Cc1ccc(Cl)c(Cl)c1)N1C(=O)CCCC1=O,n,n,n,n,n,n,x,x
CCn1c(C)nc2cc(C(=O)N/N=C(\C)c3ccc(OC)cc3O)ccc21,n,n,n,34,x,n,n,n
CCOC(=O)C1=C(Nc2ccc(OC)cc2)OCC1=O,n,n,n,n,n,x,x,x
C/C(CC(=O)Nc1cccc(Cl)c1Cl)=N\NC(=O)c1ccccc1C,n,n,n,29.0,n,n,n,n
COC(=O)c1cc2ccc(OC)cc2c2cc(OC)c(OC)cc12,n,n,n,33.8,n,x,n,n
CCCOc1ccc(F)cc1-c1cc(C(=O)Nc2ccc(OC)c(OC)c2)[nH]n1,n,x,n,n,x,x,x,x
O=C(NNC(=O)c1cccs1)c1ccc([N+](=O)[O-])cc1,x,x,x,x,n,n,x,x
CCCCCNC(=O)C(CCc1ccccc1)n1c(=O)c(-c2ccccc2)nc2ccccc21 (stereo not drawn),x,x,n,x,x,x,x,x
CC/C(=C\c1ccc(N(C)C)cc1)c1ccncc1,n,n,n,n,x,x,x,x
Cc1c(Cl)cccc1N1C(=O)C(N2C(=O)c3cccc([N+](=O)[O-])c3C2=O)C1c1cccs1 (stereo not drawn),n,n,n,34.8,n,n,n,n
N#C/C(=C/c1ccc(OCc2ccc(C(=O)O)cc2)c(Br)c1)c1cccc(F)c1,n,n,n,34.0,n,n,n,n
Cc1c(Br)c([N+](=O)[O-])nn1CC(=O)N1CCc2ccccc21,n,n,n,30.0,n,n,n,n
CC(NC(=O)c1ccccc1Br)c1nnc(SCC(=O)NC2=NCCS2)n1C (stereo not drawn),n,n,n,n,n,x,x,x
CCn1c(SCc2ccc(F)cc2)nnc1-c1nn(-c2ccccc2)ccc1=O,n,n,n,n,n,n,x,x
COc1cccc(NC(=O)Cc2ccccc2)c1,n,n,n,n,n,n,x,x
COCCn1c(C)cc(/C=C2\NC(=S)N(C)C2=O)c1C,n,n,n,n,n,n,x,x
COC(=O)NCC(c1ccco1)N1CCN(c2ccc(F)cc2)CC1 (stereo not drawn),n,n,n,n,n,n,x,x
Cc1cccc(NC(=O)c2nc[nH]c2C(=O)NCCCNC(=O)c2[nH]cnc2C(=O)Nc2cccc(C)c2)c1,n,n,n,n,n,x,x,x
